Reference: ChEMBL document CHEMBL3046615, “Isolation of nematicidal compounds from Tagetes patula L. yellow flowers: structure-activity relationship studies against cyst nematode Heterodera zeae infective stage larvae” (2011)
Activity calls are given as the source filed them. The rule behind the calls is not given here.

Tests used:
Heterodera zeae [1] = test: Nematicidal activity against Heterodera zeae infective stage larvae assessed as nematode mortality at 5% under light conditions measured 5 to 60 min post dose by stereoscopic microscopy; format: functional, organism-based
How it was run: (§1)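 H. zeae freshly hatched second-stage juveniles, 100 per plate, three replicates, at 28 ± 2 °C under light or in a dark box. Dilutions are % of a stock: 30 mg/mL for extracts/fractions, 1 mg/mL for pure compounds. Methanol-, DMSO- or water-soluble samples were tested in glass cavity blocks. Petroleum ether-soluble samples were air-dried in the block and covered with agar pieces bearing cultured larvae. Mortality was followed over 5–60 min; each value is the mean of three experiments.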

Heterodera zeae [2] = test: Nematicidal activity against Heterodera zeae infective stage larvae assessed as nematode mortality at 0.5% under dark conditions measured 24 hr post dose by stereoscopic microscopy; format: functional
How it was run: (§2)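 Freshly hatched H. zeae second-stage juveniles, 100 per Petri plate, three replicates. Samples in MeOH, DMSO or water were tested in glass cavity blocks; petroleum ether samples were dried onto the block and larvae transferred on agar pieces. Percentages are dilutions of 30 mg/mL stocks (extracts/fractions) or 1 mg/mL stocks (pure compounds). Incubated at 28 ± 2 °C in light or dark box; mortality averaged over three replicates.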

Heterodera zeae [3] = test: Nematicidal activity against Heterodera zeae infective stage larvae assessed as nematode mortality at 0.125% under light conditions measured 24 hr post dose by stereoscopic microscopy; format: functional; how it was run: as §2
Heterodera zeae [4] = test: Nematicidal activity against Heterodera zeae infective stage larvae assessed as nematode mortality at 0.125% under dark conditions measured 24 hr post dose by stereoscopic microscopy; format: functional; how it was run: as §2
Heterodera zeae [5] = test: Nematicidal activity against Heterodera zeae infective stage larvae assessed as nematode mortality at 0.25% under light conditions measured 48 hr post dose by stereoscopic microscopy; format: functional; how it was run: as §2
Heterodera zeae [6] = test: Nematicidal activity against Heterodera zeae infective stage larvae assessed as nematode mortality at 0.125% under light conditions measured 5 to 60 min post dose by stereoscopic microscopy; format: functional, organism-based; how it was run: as §1
Heterodera zeae [7] = test: Nematicidal activity against Heterodera zeae infective stage larvae assessed as nematode mortality at 1% under light conditions measured 5 to 60 min post dose by stereoscopic microscopy; format: functional, organism-based; how it was run: as §1
Heterodera zeae [8] = test: Nematicidal activity against Heterodera zeae infective stage larvae assessed as nematode mortality at 0.125% under dark conditions measured 48 hr post dose by stereoscopic microscopy; format: functional; how it was run: as §2
Heterodera zeae [9] = test: Nematicidal activity against Heterodera zeae infective stage larvae assessed as nematode mortality at 1% under light conditions measured 24 hr post dose by stereoscopic microscopy; format: functional; how it was run: as §2
Heterodera zeae [10] = test: Nematicidal activity against Heterodera zeae infective stage larvae assessed as nematode mortality at 0.25% under dark conditions measured 48 hr post dose by stereoscopic microscopy; format: functional; how it was run: as §2
Heterodera zeae [11] = test: Nematicidal activity against Heterodera zeae infective stage larvae assessed as nematode mortality at 1% under dark conditions measured 5 to 60 min post dose by stereoscopic microscopy; format: functional, organism-based; how it was run: as §1
Heterodera zeae [12] = test: Nematicidal activity against Heterodera zeae infective stage larvae assessed as nematode mortality at 0.25% under light conditions measured 24 hr post dose by stereoscopic microscopy; format: functional; how it was run: as §2
Heterodera zeae [13] = test: Nematicidal activity against Heterodera zeae infective stage larvae assessed as nematode mortality at 0.25% under dark conditions measured 24 hr post dose by stereoscopic microscopy; format: functional; how it was run: as §2
Heterodera zeae [14] = test: Nematicidal activity against Heterodera zeae infective stage larvae assessed as nematode mortality at 5% under dark conditions measured 5 to 60 min post dose by stereoscopic microscopy; format: functional, organism-based; how it was run: as §1
Heterodera zeae [15] = test: Nematicidal activity against Heterodera zeae infective stage larvae assessed as nematode mortality at 0.125% under dark conditions measured 5 to 60 min post dose by stereoscopic microscopy; format: functional, organism-based; how it was run: as §1
Heterodera zeae [16] = test: Nematicidal activity against Heterodera zeae infective stage larvae assessed as nematode mortality at 0.125% under light conditions measured 48 hr post dose by stereoscopic microscopy; format: functional; how it was run: as §2
Heterodera zeae [17] = test: Nematicidal activity against Heterodera zeae infective stage larvae assessed as nematode mortality at 0.5% under light conditions measured 24 hr post dose by stereoscopic microscopy; format: functional; how it was run: as §2
Heterodera zeae [18] = test: Nematicidal activity against Heterodera zeae infective stage larvae assessed as nematode mortality at 0.5% under light conditions measured 5 to 60 min post dose by stereoscopic microscopy; format: functional, organism-based; how it was run: as §1
Heterodera zeae [19] = test: Nematicidal activity against Heterodera zeae infective stage larvae assessed as nematode mortality at 1% under dark conditions measured 48 hr post dose by stereoscopic microscopy; format: functional; how it was run: as §2
Heterodera zeae [20] = test: Nematicidal activity against Heterodera zeae infective stage larvae assessed as nematode mortality at 0.5% under dark conditions measured 5 to 60 min post dose by stereoscopic microscopy; format: functional, organism-based; how it was run: as §1
Heterodera zeae [21] = test: Nematicidal activity against Heterodera zeae infective stage larvae assessed as nematode mortality at 0.5% under light conditions measured 48 hr post dose by stereoscopic microscopy; format: functional; how it was run: as §2
Heterodera zeae [22] = test: Nematicidal activity against Heterodera zeae infective stage larvae assessed as nematode mortality at 2% under light conditions measured 5 to 60 min post dose by stereoscopic microscopy; format: functional, organism-based; how it was run: as §1
Heterodera zeae [23] = test: Nematicidal activity against Heterodera zeae infective stage larvae assessed as nematode mortality at 1% under dark conditions measured 24 hr post dose by stereoscopic microscopy; format: functional; how it was run: as §2
Heterodera zeae [24] = test: Nematicidal activity against Heterodera zeae infective stage larvae assessed as nematode mortality at 2% under dark conditions measured 5 to 60 min post dose by stereoscopic microscopy; format: functional, organism-based; how it was run: as §1
Heterodera zeae [25] = test: Nematicidal activity against Heterodera zeae infective stage larvae assessed as nematode mortality at 0.5% under dark conditions measured 48 hr post dose by stereoscopic microscopy; format: functional; how it was run: as §2
Heterodera zeae [26] = test: Nematicidal activity against Heterodera zeae infective stage larvae assessed as nematode mortality at 0.25% under light conditions measured 5 to 60 min post dose by stereoscopic microscopy; format: functional, organism-based; how it was run: as §1
Heterodera zeae [27] = test: Nematicidal activity against Heterodera zeae infective stage larvae assessed as nematode mortality at 0.25% under dark conditions measured 5 to 60 min post dose by stereoscopic microscopy; format: functional, organism-based; how it was run: as §1
Heterodera zeae [28] = test: Nematicidal activity against Heterodera zeae infective stage larvae assessed as nematode mortality at 1% under light conditions measured 48 hr post dose by stereoscopic microscopy; format: functional; how it was run: as §2
Heterodera zeae [29] = test: Nematicidal activity against Heterodera zeae infective stage larvae assessed as nematode mortality at 0.125% under dark conditions measured 72 hr post dose by stereoscopic microscopy; format: functional; how it was run: as §2
Heterodera zeae [30] = test: Nematicidal activity against Heterodera zeae infective stage larvae assessed as nematode mortality at 0.25% under dark conditions measured 72 hr post dose by stereoscopic microscopy; format: functional; how it was run: as §2

Structure (SMILES) | Activity (Heterodera zeae [1]) | mortality (Heterodera zeae [2]) | mortality (Heterodera zeae [3]) | mortality (Heterodera zeae [4]) | Activity (Heterodera zeae [6]) | Activity (Heterodera zeae [7]) | mortality (Heterodera zeae [9]) | Activity (Heterodera zeae [11]) | mortality (Heterodera zeae [12]) | mortality (Heterodera zeae [13]) | Activity (Heterodera zeae [14]) | Activity (Heterodera zeae [15]) | mortality (Heterodera zeae [17]) | Activity (Heterodera zeae [18]) | Activity (Heterodera zeae [20]) | Activity (Heterodera zeae [22]) | mortality (Heterodera zeae [23]) | Activity (Heterodera zeae [24]) | Activity (Heterodera zeae [26]) | Activity (Heterodera zeae [27]) | other results
COC(=O)c1ccc(O)c(O)c1 [METHYL PROTOCATECHUATE] | inactive | 20% | 50% | 10% | inactive | inactive | 100% | inactive | 50% | 10% | inactive | inactive | 70% | inactive | inactive | inactive | 60% | inactive | inactive | inactive | mortality (Heterodera zeae [5]): 100%; mortality (Heterodera zeae [8]): 100%; mortality (Heterodera zeae [10]): 100%; mortality (Heterodera zeae [16]): 100%; mortality (Heterodera zeae [19]): 100%; mortality (Heterodera zeae [21]): 100%; mortality (Heterodera zeae [25]): 100%
O=C(O)c1ccc(O)c(O)c1 [PROTOCATECHUIC ACID] | inactive | 40% | 50% | 10% | inactive | inactive | 100% | inactive | 50% | 10% | inactive | inactive | 50% | inactive | inactive | inactive | 40% | inactive | inactive | inactive | mortality (Heterodera zeae [5]): 100%; mortality (Heterodera zeae [8]): 100%; mortality (Heterodera zeae [10]): 100%; mortality (Heterodera zeae [16]): 100%; mortality (Heterodera zeae [19]): 100%; mortality (Heterodera zeae [21]): 100%; mortality (Heterodera zeae [25]): 100%
c1csc(-c2ccc(-c3cccs3)s2)c1 [ALPHA-TERTHIENYL] | inactive | 100% | 100% | 100% | inactive | inactive | 100% | inactive | 100% | 100% | inactive | inactive | 100% | inactive | inactive | inactive | 100% | inactive | inactive | inactive | –
COc1cc(C(=O)O)cc(OC)c1OC [3,4,5-TRIMETHOXYBENZOIC ACID] | inactive | 90% | 90% | 80% | inactive | inactive | 100% | inactive | 90% | 90% | inactive | inactive | 100% | inactive | inactive | inactive | 100% | inactive | inactive | inactive | mortality (Heterodera zeae [5]): 100%; mortality (Heterodera zeae [8]): 100%; mortality (Heterodera zeae [10]): 100%; mortality (Heterodera zeae [16]): 100%; mortality (Heterodera zeae [25]): 100%
C[C@@H]1O[C@@H](OC[C@H]2O[C@@H](Oc3c(-c4ccc(O)c(O)c4)oc4cc(O)cc(O)c4c3=O)[C@H](O)[C@@H](O)[C@@H]2O)[C@H](O)[C@H](O)[C@H]1O [RUTIN] | inactive | 100% | 0% | 0% | inactive | inactive | 100% | inactive | 0% | 0% | inactive | inactive | 100% | inactive | inactive | inactive | 100% | inactive | inactive | inactive | mortality (Heterodera zeae [5]): 100%; mortality (Heterodera zeae [8]): 70%; mortality (Heterodera zeae [10]): 70%; mortality (Heterodera zeae [28]): 100%; mortality (Heterodera zeae [29]): 70%; mortality (Heterodera zeae [16]): 100%; mortality (Heterodera zeae [30]): 70%; mortality (Heterodera zeae [21]): 100%
CCCCC/C=C\C/C=C\CCCCCCCC(=O)O [LINOLEIC ACID] | inactive | 100% | 100% | 100% | inactive | inactive | 100% | inactive | 100% | 100% | inactive | inactive | 100% | inactive | inactive | inactive | 100% | inactive | inactive | inactive | –
O=C(O)c1cc(O)c(O)c(O)c1 [GALLIC ACID] | inactive | 100% | 100% | 100% | inactive | inactive | 100% | inactive | 100% | 100% | inactive | inactive | 100% | inactive | inactive | inactive | 100% | inactive | inactive | inactive | –
